Laboratory results from ChEMBL document CHEMBL4406862, “Chalcone derivatives targeting mitosis: synthesis, evaluation of antitumor activity and lipophilicity” (Eur J Med Chem, 2019).
The source made the active and inactive calls. The rule behind the calls is not given here.

Tests used:
[1] = Lipophilicity, log k of compound in DMPC/buffer incubated for 30 mins by spectrophotometry; type: physicochemical; conditions: 0.5 h
Outline: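 DMPC liposomes made by thin-film hydration in HEPES buffer, extruded at 40 °C. Fixed compound concentration with DMPC 50–1000 μM, incubated 30 min at 37 °C, pH 7.4; spectra 250–500 nm against compound-free references. Second-derivative values fitted (nonlinear least squares) versus lipid concentration to give Kp; lipid molar volume 0.66 L mol⁻¹; mean ± SD of at least three experiments.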

[2] = system: MCF7; experiment: Antiproliferative activity against human MCF7 cells assessed as reduction in cell viability incubated for 48 hrs by sulforhodamine B assay; type: functional; conditions: MCF7, 48 h
Outline: (§1)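 Cells in RPMI-1640 with 5% FBS, 37 °C, 5% CO2; seeded 0.05×10^6 cells/well, 24 h, then two-fold serial dilutions from 0 to 150 μM (DMSO up to 0.25%) for 48 h. TCA fixation, SRB stain 30 min, dye solubilized in 10 mM Tris, absorbance 515 nm. GI50 from dose-response curve; mean ± SD, at least three independent experiments in duplicate.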

[3] = system: NCI-H460; experiment: Antiproliferative activity against human NCI-H460 cells assessed as reduction in cell viability incubated for 48 hrs by sulforhodamine B assay; type: functional; conditions: NCI-H460, 48 h; outline: as §1
[4] = n-Octanol/water partition coefficient, log P of the compound incubated for 30 mins by spectrophotometry; type: physicochemical
[5] = Antiproliferative activity against human A375-C5 cells assessed as reduction in cell viability incubated for 48 hrs by sulforhodamine B assay; type: functional; conditions: A375-C5, 48 h; outline: as §1
[6] = system: NCI-H460; experiment: Cytotoxicity against human NCI-H460 cells assessed as reduction in cell viability at 25 nM incubated for 48 hrs by MTT assay; type: functional, cell-based
Outline: (§2)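 MTT 0.5 mg/ml in serum-free medium 4 h; formazan dissolved in isopropanol/Triton/HCl 2 h; absorbance 570 nm. Viability relative to untreated cells; mean ± SD of at least three independent experiments.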

[7] = system: NCI-H460; experiment: Induction of mitotic arrest in human NCI-H460 cells assessed as mitotic index at 3 times of GI50 incubated for 15 hrs by DAPI staining based phase contrast microscopy (reference value: 11.3 %); type: functional
[8] = system: NCI-H460; experiment: Potentiation of paclitaxel-induced cytotoxicity against human NCI-H460 cells assessed as reduction in cell viability at 0.5 times of GI50 incubated for 48 hrs by MTT assay (reference value: 92.3 %); type: functional; outline: as §2
[9] = system: NCI-H460; experiment: Induction of mitotic arrest in human NCI-H460 cells assessed as accumulation of bright round shape cells at 3 times of GI50 incubated for 15 hrs by phase contrast microscopy; type: functional, cell-based
[10] = system: NCI-H460; experiment: Induction of mitotic arrest in human NCI-H460 cells assessed as condensed chromosome at 3 times of GI50 incubated for 15 hrs by DAPI staining based phase contrast microscopy; type: functional, cell-based
Outline: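 NCI-H460 treated 15 h at 3×GI50; DAPI staining of DNA viewed to detect condensed chromosomes of mitotic cells.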

[11] = system: NCI-H460; experiment: Cytotoxicity against human NCI-H460 cells assessed as reduction in cell viability at 0.5 times of GI50 incubated for 48 hrs by MTT assay relative to control; type: functional; outline: as §2
[12] = system: NCI-H460; experiment: Induction of cell death in human NCI-H460 cells assessed as micronucleation at 3 times of GI50 incubated for 24 hrs by DAPI staining based fluorescence microscopy; type: functional
Outline: (§3)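 NCI-H460 cells exposed 24 h, DAPI-stained for DNA, nuclear morphology and micronucleation examined by fluorescence microscopy.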

[13] = system: NCI-H460; experiment: Induction of mitotic arrest in human NCI-H460 cells assessed as abnormal mitotic spindle morphology at 3 times of GI50 incubated for 15 hrs by immunostaining based fluorescence microscopy; type: functional, cell-based
Outline: (§4)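 NCI-H460 on poly-L-lysine coverslips treated 15 h at 3×GI50; fixed in 2% paraformaldehyde, 0.5% Triton X-100 permeabilization, 10% FBS blocking; mouse anti-α-tubulin (1:2500) then Alexa Fluor 488 secondary (1:1500); DAPI 2 µg/mL. Fluorescence microscopy of spindles; multipolar spindles as percentage of total spindles; mean ± SD, three independent experiments.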

[14] = system: NCI-H460; experiment: Induction of mitotic arrest in human NCI-H460 cells assessed as multipolar spindles at 3 times of GI50 incubated for 15 hrs by fluorescence microscopy (reference value: 2 %); type: functional; outline: as §4
[15] = system: NCI-H460; experiment: Induction of mitotic arrest in human NCI-H460 cells assessed as decrease in chromosome align at metaphase plate at 3 times of GI50 incubated for 15 hrs by DAPI staining based fluorescence microscopy; type: functional, cell-based; outline: as §4
[16] = system: NCI-H460; experiment: Potentiation of paclitaxel-induced cytotoxicity against human NCI-H460 cells assessed as reduction in cell viability at 1 times of GI50 incubated for 48 hrs by MTT assay (reference value: 92.3 %); type: functional; outline: as §2
[17] = system: NCI-H460; experiment: Induction of cell death in human NCI-H460 cells assessed as abnormal nuclear morphology at 3 times of GI50 incubated for 24 hrs by DAPI staining based fluorescence microscopy; type: functional; outline: as §3
[18] = system: NCI-H460; experiment: Cytotoxicity against human NCI-H460 cells assessed as reduction in cell viability at 1 times of GI50 incubated for 48 hrs by MTT assay relative to control; type: functional; outline: as §2
[19] = system: NCI-H460; experiment: Induction of mitotic arrest in human NCI-H460 cells assessed as accumulation of bright round shape cells at 1 uM incubated for 15 hrs by phase contrast microscopy; type: functional, cell-based
[20] = system: NCI-H460; experiment: Induction of mitotic arrest in human NCI-H460 cells assessed as mitotic index 1 uM incubated for 15 hrs by DAPI staining based phase contrast microscopy (reference value: 11.3 %); type: functional

Row | log Kp [1] | GI50 [2] [µM] | GI50 [3] [µM] | logP at 0.5 h [4] | Compound | GI50 [5] [µM] | further results
1 | 3.72 | 10.8 | 15.3 | 3.4 | COc1ccc(/C=C/C(=O)c2cc(C)cs2)cc1OC | 11.3 | –
2 | 4.33 | 11.7 | 8.34 | 4.38 | O=C(/C=C/c1cc(Cl)cc(Cl)c1)c1cccs1 | 5.38 | –
3 | – | – | – | – | CC(=O)O[C@H]1C(=O)[C@@]2(C)[C@H]([C@H](OC(=O)c3ccccc3)[C@]3(O)C[C@H](OC(=O)[C@H](O)[C@@H](NC(=O)c4ccccc4)c4ccccc4)C(C)=C1C3(C)C)[C@]1(OC(C)=O)CO[C@@H]1C[C@@H]2O | – | Activity [6]: inactive
4 | 2.8 | 22.5 | 15.5 | 4.65 | Cc1csc(C(=O)/C=C/c2ccc(Cl)c(Cl)c2)c1 | 12.1 | –
5 | 3.54 | 3.26 | 3.02 | 3.29 | COc1cc(/C=C/C(=O)c2cc(C)cs2)cc(OC)c1OC | 3.21 | –
6 | 3.6 | 10.1 | 7.48 | 3.31 | COc1cc(OC)c(OC)cc1/C=C/C(=O)c1cc(C)cs1 | 6.96 | –
7 | 2.8 | 59.9 | 61.8 | 2.51 | COc1cc(C2OC2C(=O)c2cccs2)cc(OC)c1OC (stereo not given) | 38.5 | –
8 | 3.14 | 15.1 | 27.7 | 4.52 | COc1ccc(C(=O)/C=C/c2ccc(Cl)c(Cl)c2)cc1OC | 4.14 | –
9 | 3.49 | 5.95 | 5.06 | 2.99 | COc1cc(/C=C/C(=O)c2cccs2)cc(OC)c1OC | 3.63 | –
10 | 3.52 | 4.28 | 4.44 | 3.43 | COc1cc(/C=C/C(=O)c2cc(C)cs2)cc(OC)c1 | 3.33 | –
11 | 3.51 | 13.2 | 8.95 | 3.27 | COc1ccc(/C=C/C(=O)c2ccc(OC)c(OC)c2)cc1OC | 3.81 | –
12 | 3.53 | 5.56 | 6.28 | 3.23 | COc1cc(/C=C/C(=O)c2ccc(C)s2)cc(OC)c1OC | 5.7 | Activity [7]: 25.8 - 49.37%; Activity [8]: 51.8%; Activity [9]: Active; Activity [10]: Active; Activity [11]: 96.9%; Activity [12]: Active; Activity [13]: Active; Activity [14]: 28%; Activity [15]: Active; Activity [16]: 46.8%; Activity [17]: Active; Activity [18]: 67.9%
13 | 3.3 | 3.97 | 5.6 | 3.22 | COc1ccc(C(=O)/C=C/c2cc(OC)c(OC)c(OC)c2)cc1OC | 2.89 | –
14 | 3.16 | > 37.5 | > 37.5 | 2.99 | COc1cc(-c2cc(-c3cccs3)n[nH]2)cc(OC)c1OC | > 37.5 | –
15 | 3.29 | 6.49 | 10.8 | 3.35 | COc1cc(/C=C/C(=O)c2ccc(OC)c(OC)c2)cc(OC)c1 | 3.45 | –
16 | 3.68 | 6.89 | 6.61 | 4.19 | COc1cc(/C=C/C(=O)c2cc3ccccc3s2)cc(OC)c1OC | 6.9 | Activity [7]: 25.8 - 49.37%; Activity [9]: Active; Activity [10]: Active; Activity [13]: Active; Activity [15]: Active
17 | 4.04 | 16.3 | 16.1 | 3.27 | COc1cc(-c2cc(-c3cc(C)cs3)n[nH]2)cc(OC)c1OC | 16.1 | –
18 | 4.29 | 9.75 | 8.35 | 3.22 | COc1cc(/C=C/C(=O)c2cc3cccc(O)c3o2)cc(OC)c1OC | 8.57 | Activity [7]: 25.8 - 49.37%; Activity [9]: Active; Activity [10]: Active; Activity [13]: Active; Activity [15]: Active
19 | 3.62 | 23.9 | 17.8 | 3.07 | COc1ccc(/C=C/C(=O)c2cccs2)cc1OC | 17.8 | –
20 | 3.75 | 14 | 16.9 | 2.5 | COc1cc(C2OC2C(=O)c2cc(C)cs2)cc(OC)c1OC (stereo not given) | 6.63 | –
21 | 2.77 | 12.1 | 8.44 | 4.35 | O=C(/C=C/c1ccc(Cl)c(Cl)c1)c1cccs1 | 7.25 | –
22 | 3.49 | 12.6 | 13.6 | 3.02 | COc1cc(OC)c(OC)cc1/C=C/C(=O)c1cccs1 | 11.1 | –
23 | 3.35 | 8.52 | 8.74 | 3.24 | COc1cc(OC)c(OC)cc1/C=C/C(=O)c1ccc(OC)c(OC)c1 | 7.1 | –
24 | – | – | – | – | COC(=O)Nc1nc2cc(C(=O)c3cccs3)ccc2[nH]1 [NOCODAZOLE] | – | Activity [19]: Active; Activity [20]: 73.1%
25 | 4.43 | 12.2 | 11.8 | 4.67 | Cc1csc(C(=O)/C=C/c2cc(Cl)cc(Cl)c2)c1 | 7.14 | –
26 | 3.41 | 7.7 | 7.12 | 3.14 | COc1cc(/C=C/C(=O)c2cccs2)cc(OC)c1 | 4.15 | –
27 | 4.1 | 8.41 | 9.61 | 4.54 | COc1ccc(C(=O)/C=C/c2cc(Cl)cc(Cl)c2)cc1OC | 4.51 | –
